Measured values: ChEMBL document CHEMBL1127574, “Design and synthesis of ellipticinium salts and 1,2-dihydroellipticines with high selectivities against human CNS cancers in vitro” (1994)

Experiments:
Format in all cases: functional
Conditions in all cases: Homo sapiens
Malme-3M = test: Tested in vitro for cytotoxicity in MALME-3M
Procedure, shortened: (§1)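 Compounds dissolved in DMSO, then diluted 500-fold into aqueous medium. The resulting aqueous solutions or suspensions were added to the cultured human tumour cell lines, and the cells were exposed for 48 h. Growth was read colorimetrically in one of two ways: a metabolic assay in which viable cells reduce a tetrazolium salt to a formazan dye, or a protein stain for total cellular protein.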

A549 = test: Tested in vitro for cytotoxicity in A549/ATCC cell lines; procedure, shortened: as §1
SF-268 = test: Tested in vitro for cytotoxicity in SF-268 cell lines; procedure, shortened: as §1
COLO 205 = test: Tested in vitro for cytotoxicity in COLO 205 cell lines; procedure, shortened: as §1
DMS-114 = test: Tested in vitro for cytotoxicity in DMS114 cell lines; procedure, shortened: as §1
IGROV-1 = test: Tested in vitro for cytotoxicity in IGROV1 cell lines; procedure, shortened: as §1
CCRF-CEM = test: Tested in vitro for cytotoxicity in CCRF-CEM cell lines; procedure, shortened: as §1

`Cc1c2cc[n+](CC(=O)O)cc2c(C)c2c1[nH]c1ccccc12` showed a GI50 (Malme-3M) of 26.3 µM, a GI50 (A549) of 77.3 µM and a GI50 (SF-268) of 97.1 µM. It also gave a GI50 (COLO 205) of over 100 µM, a GI50 (DMS-114) of 76.8 µM and a GI50 (IGROV-1) of over 100 µM. It also gave a GI50 (CCRF-CEM) of over 100 µM.
